# From PubChem
# CAL PDZ FP-1 = blocks peptide binding to human CAL PDZ domain | purified CAL PDZ, TMR-peptide fluorescence polarization, 1 h | 330,000 compounds, 0.02% hits | inhibition, % at 20 µM | Q9HD26;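 active means highest replicate inhibition of at least 40%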
#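 Material – purified CerCALP PDZ construct · Detection – FP readout, S and P plane fluorescence · Measure – percent inhibition from loss of millipolarization · Controls – unlabelled peptide for full inhibition, DMSO wells as neutral · Probe or stimulus – TMR-labelled reporter peptide T*-PRC34 bound in PDZ groove · Times – 1 h at RT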
# ERAP1 inh = ERAP1 (human) enzyme inhibition. AID 652197. Q9NZ08. recombinant ERAP1, Leu-AMC fluorescence, 60 min. 340,000 compounds, 0.15% hits. inhibition, % at 10.7 µM;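 active means mean replicate inhibition of at least 30%, or all replicates individually reaching that 30% level; inactive means mean below 30% and not every replicate reaching it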
# S100A4 inh HTS = S100A4-myosin IIA interaction inhibition; inhibition, % at 10.7 µM; AID 652163; S100A4/TAMRA-MyoIIA peptide fluorescence polarization; 360,000 compounds, 0.14% hits; P26447;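 active means mean inhibition of at least 70% across replicates, with every replicate also reaching that level; inconclusive means mean inhibition reaches 70% but some replicates fall short; inactive means mean inhibition below 70%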
# Target sequence (P26447 whole entry, looked up): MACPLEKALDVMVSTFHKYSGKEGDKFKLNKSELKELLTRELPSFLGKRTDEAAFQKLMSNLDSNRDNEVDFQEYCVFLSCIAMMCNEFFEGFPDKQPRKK
#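 Material: S100A4 monomer protein / Buffer or medium: 50 mM HEPES pH 7.2, 10 mM CaCl2, 100 mM KCl / Times: 5 min incubation before reading / Benchmarks: neutral control DMSO, positive control TFP / Reagent: labelled myosin peptide probe, 5 nM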
# CAL PDZ FP-2 = inhibitors of human CAL PDZ peptide binding; AID 602252; purified CAL PDZ, TMR-peptide fluorescence polarization, 1 h; Q9HD26; inhibition, % at 24.9 µM; 300,000 compounds, 0.92% hits;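 active means mean inhibition of at least 30% with at least half of replicates also reaching 30%; inconclusive means no clear call, values can overlap the other calls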
# SIRT5 block = blocks human SIRT5 desuccinylation of peptide | Purified SirT5, succinyl-peptide AMC, trypsin-coupled fluorescence | inhibition, % at 15 µM | 330,000 compounds, 1.1% hits; in the data active means inhibition above about 15%; inconclusive means no clear call, values can overlap the other calls
# Target sequence (Q9NXA8 whole entry, looked up): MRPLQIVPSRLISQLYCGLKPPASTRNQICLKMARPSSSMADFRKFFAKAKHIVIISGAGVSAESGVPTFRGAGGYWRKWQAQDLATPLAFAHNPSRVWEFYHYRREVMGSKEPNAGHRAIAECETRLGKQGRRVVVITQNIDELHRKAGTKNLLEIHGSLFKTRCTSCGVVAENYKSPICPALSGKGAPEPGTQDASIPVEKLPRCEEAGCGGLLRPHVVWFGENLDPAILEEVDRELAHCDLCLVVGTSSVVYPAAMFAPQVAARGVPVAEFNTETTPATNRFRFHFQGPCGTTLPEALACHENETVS
# DENV2 CPE rescue = protects cells from dengue virus 2 cytopathic effect; DENV2-infected cells, cytopathic effect rescue, plate reader; CPE inhibition, % at 9.99 µM; 350,000 compounds, 1.7% hits; in the data active means CPE inhibition above about 20%, passing the limit was not always enough; inconclusive means no clear call, values can overlap the other calls; tested in BHK-21 cells
# Hits are given with their value; i = inactive; ? = inconclusive; nt = not tested or not shown. An excerpt weighted towards active compounds, which were near 2.9% of everything screened.
SMILES,CAL PDZ FP-1,ERAP1 inh,S100A4 inh HTS,CAL PDZ FP-2,SIRT5 block,DENV2 CPE rescue
CO[C@@H](CN(C)Cc1cc(F)ccc1F)[C@@H](C)CN(C(=O)Nc1ccc(F)cc1)[C@H](C)CO,nt,i,i,nt,i,i
COc1cccc(CN(CC2CCCO2)S(=O)(=O)c2ccc(-n3cnnn3)c(OC)c2)c1 (stereo unspecified),i,i,i,i,i,?
CC(=O)N1[C@H](CO)[C@H](c2ccc(-c3ccncc3)cc2)[C@@H]1CNC(=O)CC1CC1,nt,i,i,nt,22,i
CC(C)OC(=O)N(C)C[C@@H]1OCc2cn(nn2)CCCC(=O)N([C@H](C)CO)C[C@H]1C,nt,i,i,nt,27,i
COc1ccc(-c2ccc([C@H]3[C@@H](C#N)N(C(=O)C4CCC4)[C@H]3CO)cc2)cc1,nt,i,i,nt,i,i
C/C=C/c1cnc2c(c1)C(=O)N([C@@H](C)CO)C[C@H](C)[C@@H](CN(C)C(=O)NC1CCCC1)O2,nt,i,i,nt,17,i
C[C@@H]1CN([C@@H](C)CO)S(=O)(=O)c2ccc(C#C[C@@H](C)O)cc2O[C@H]1CN(C)C(=O)c1ccccc1,nt,i,i,nt,i,i
C[C@H](CO)N1C[C@H](C)[C@@H](CN(C)Cc2ccc(Cl)c(Cl)c2)Oc2c(NC(=O)Nc3ccc(C(F)(F)F)cc3)cccc2C1=O,nt,i,i,nt,i,i
CNC(=O)CSc1nnc(-c2ccco2)n1-c1ccccc1,i,i,i,nt,101,i
C[C@@H]1CN([C@H](C)CO)C(=O)Cc2cc(NC(=O)Nc3ccccc3)ccc2O[C@@H]1CN(C)C(=O)Nc1ccccc1,nt,i,i,nt,i,i
Cc1ccc(NC(=O)c2cccc3cccnc23)cc1,i,i,i,i,i,i
O=C(CC1CC1)N1CC2(C1)[C@@H](c1ccccc1)[C@@H](CO)N2C(=O)c1cnccn1,nt,i,i,nt,i,32.5
C[C@H](O)C#Cc1ccc2c(c1)O[C@H](CN(C)C(=O)CN(C)C)[C@@H](C)CN([C@H](C)CO)S2(=O)=O,nt,i,i,nt,i,24
CS(=O)(=O)c1ccc(N)c(SSc2cc(S(C)(=O)=O)ccc2N)c1,i,39,i,i,nt,i
COc1ccc(CN(C)C[C@H]2Oc3ccc(NC(=O)C4CCCCC4)cc3CC(=O)N([C@@H](C)CO)C[C@@H]2C)cc1,nt,i,i,nt,17,i
CCOC(=O)N1CCC(NCCNC(=O)c2ccc(Cl)cc2)CC1,i,nt,nt,i,nt,nt
CCOC(=O)N(C)C[C@H]1OCc2ccccc2-c2c(n(C)c3ccccc23)C(=O)N([C@@H](C)CO)C[C@@H]1C,nt,i,i,nt,i,i
CC1CN(CCOc2ccccc2-c2ccccc2)CC(C)O1 (stereo unspecified),i,i,i,i,30.7,i
Cc1nc(N)nc(N)c1CCCc1ccc(Cl)c(Cl)c1,i,nt,i,nt,15,i
O=C1NC(Cc2ccc(O)cc2)c2nc3ccccc3c(=O)n2-c2ccccc21 (stereo unspecified),nt,i,i,nt,i,39
O=C(C[C@H]1CC[C@H]2[C@@H](COC[C@@H](O)CN2C(=O)Nc2cc(Cl)cc(Cl)c2)O1)NCC1CCCCC1,nt,i,i,nt,i,i
C[C@@H]1CCCCO[C@@H](CN(C)C(=O)Nc2cccc3ccccc23)[C@H](C)CN([C@H](C)CO)C(=O)c2cc(NC(=O)Cc3ccccc3)ccc2O1,nt,i,i,nt,i,i
COc1ccc(S(=O)(=O)Nc2ccc3c(c2)C(=O)N([C@@H](C)CO)C[C@@H](C)[C@@H](CN(C)Cc2ccncc2)OCCCC[C@H](C)O3)cc1,nt,i,i,nt,i,37
Cc1ccccc1S(=O)(=O)NCC[C@@H]1CC[C@@H](NC(=O)C2CCCC2)[C@@H](CO)O1,nt,i,i,nt,i,i
CCCC#Cc1cnc2c(c1)C(=O)N([C@H](C)CO)C[C@@H](C)[C@H](CN(C)C(=O)C1CCOCC1)O2,nt,i,i,nt,i,i
Cc1ccc(C)c(NC(=O)C2CCCN(S(=O)(=O)c3c(C)noc3/C=C/N(C)C)C2)c1 (stereo unspecified),i,i,122,nt,i,i
COCCNC(=S)N1CCN(S(=O)(=O)c2ccc(Cl)s2)CC1,i,i,i,i,i,45
Cc1ccc(S(=O)(=O)Nc2ccc3c(c2)C(=O)N([C@H](C)CO)C[C@H](C)[C@H](CN(C)S(=O)(=O)c2ccc(Cl)cc2)O3)cc1,nt,i,i,nt,i,i
